# In ChEMBL document CHEMBL1157310, “Cytotoxic oxylipins from a marine sponge Topsentia sp” (2006):
# Experiments:
# Format in all cases: functional
# Conditions in all cases: read-out: ED50 (the source's name)
# SK-OV-3 = assay: Cytotoxicity against human SK-OV-3 cells
# A549 = assay: Cytotoxicity against human A549 cells
# SK-MEL-2 = assay: Cytotoxicity against human SK-MEL-2 cells
# How it was run: (§1)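 Human tumour cell lines of stated origin: SK-MEL-2 from skin cancer, XF498 from CNS cancer, HCT 15 from colon cancer.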
# HCT-15 = assay: Cytotoxicity against human HCT15 cells; how it was run: as §1
# XF498 = assay: Cytotoxicity against human XF498 cells; how it was run: as §1
smiles,measurement,setting,value
COc1cccc2c1C(=O)c1c(O)c3c(c(O)c1C2=O)C[C@@](O)(C(=O)CO)C[C@@H]3O[C@H]1C[C@H](N)[C@H](O)[C@H](C)O1 [DOXORUBICIN],EC50,SK-OV-3,0.13 µg/mL
same,EC50,A549,0.04 µg/mL
same,EC50,SK-MEL-2,0.04 µg/mL
same,EC50,HCT-15,0.06 µg/mL
same,EC50,XF498,0.06 µg/mL
